# From ChEMBL document CHEMBL4311948, “Exploring the Natural Piericidins as Anti-Renal Cell Carcinoma Agents Targeting Peroxiredoxin 1” (J Med Chem, 2019)
# The source made the active and inactive calls. The calls are words filed in the database; no cut-off is given here.
# Columns and labels:
# ACHN [1] = assay: Cytotoxicity against human ACHN cells harboring shPRDX1 gene assessed as reduction in cell viability measured after 72 hrs by CCK8 assay; type: functional, cell-based; details: Homo sapiens, ACHN, 72 h; read-out: IC50
# Method in brief: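 Transfectants were selected with puromycin (1 μg/mL), and knockdown was confirmed by immunoblot. Viability was read by CCK-8 after 72 h of compound exposure in 384-well plates at 400–800 cells/well in MEM with 10% FBS, and IC50 was taken from dose-response curves.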
# ACHN [2] = assay: Down regulation of EGFR mRNA expression in human ACHN cells at 25 to 50 nM measured after 24 hrs by qRT-PCR analysis; type: functional, cell-based
# ACHN [3] = assay: Down regulation of SLC2A1 mRNA expression in human ACHN cells at 25 to 50 nM measured after 24 hrs by qRT-PCR analysis; type: functional, cell-based
# ACHN [4] = assay: Down regulation of LDHA mRNA expression in human ACHN cells at 25 to 50 nM measured after 24 hrs by qRT-PCR analysis; type: functional, cell-based
# ACHN [5] = assay: Down regulation of HIF1A mRNA expression in human ACHN cells at 25 to 50 nM measured after 24 hrs by qRT-PCR analysis; type: functional, cell-based
# ACHN [6] = assay: Antiproliferative activity against human ACHN cells assessed as inhibition of cell proliferation at 50 nM measured after 24 to 72 hrs by holographic microscopy; type: functional, cell-based
# Method in brief: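 2×10^5 ACHN cells plated per well and allowed to adhere 24 h. 50 nM then added. Label-free digital holographic microscopy (Holomonitor M4) automatically tracked cell movement, morphology and thickness over time.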
# ACHN [7] = assay: Induction of apoptosis in human ACHN cells assessed as late apoptotic cells at 50 nM measured after 24 hrs by Annexin V-FITC/propidium iodide staining based flow cytometry (reference value: 0%); type: functional
# ACHN [8] = assay: Induction of apoptosis in human ACHN cells assessed as early apoptotic cells at 50 nM measured after 48 hrs by Annexin V-FITC/propidium iodide staining based flow cytometry (reference value: 0%); type: functional
# ACHN [9] = assay: Up regulation of nuclear PRDX1 expression in human ACHN cells at 25 to 50 nM measured after 24 hrs by immunoblot analysis; type: functional, cell-based
# Method in brief: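 ACHN cells treated 24 h with 25 or 50 nM, then nuclear and cytosolic extracts prepared. Lysis in RIPA buffer, BCA quantitation, 30–50 μg protein resolved on 10% or 12% gels. Blotted with anti-PRDX1 (1:1000) and β-actin (1:3000), band ratio PRDX1/β-actin reported as fold change. Mean ± SD.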
# ACHN [10] = assay: Antitumor activity against human ACHN cells xenografted in Balb/c nu/nu mouse assessed as tumor weight at 0.8 mg/kg, ip administered once daily for 21 days measured post-last dose by caliper method (reference value: 0.55 +/- 0.13 g); type: functional
# Method in brief: (§1)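 Male athymic Balb/c nu/nu mice, four weeks old, acclimatised 1 week. 10^7 ACHN cells in 0.2 mL PBS injected into the right flank. At about 150 mm3, mice randomised into PBS control or 0.8 mg/kg groups, dosed ip daily for three weeks. Tumours measured by caliper (volume = 0.5 × L × W²) with body weight recorded. Endpoint tumour weight, sections stained by H&E and TUNEL. Tissue lysed for immunoblot.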
# [11] = Toxicity in Balb/c nu/nu mouse xenografted with human ACHN cells assessed as effect on survival at 0.8 mg/kg, ip administered once daily for 21 days; type: organism-based; details: in vivo, 504 h; method in brief: as §1
compound,measurement,setting,value
C/C=C(\C)[C@H](O)[C@H](C)/C=C(C)/C=C/C/C(C)=C/Cc1nc(OC)c(OC)c(O)c1C [PIERICIDIN A],IC50,ACHN [1],1600 nM
same,Activity,ACHN [2],Active
same,Activity,ACHN [3],Active
same,Activity,ACHN [4],Active
same,Activity,ACHN [5],Active
same,Activity,ACHN [6],Active
same,Activity,ACHN [7],1.3%
same,Activity,ACHN [8],1.1%
same,Activity,ACHN [9],Active
same,Activity,ACHN [10],0.28 g
same,Activity,[11],Non-Toxic
